This is an account of results in ChEMBL document CHEMBL2407018, “Luteolin suppresses the differentiation of THP-1 cells through the Inhibition of NOX2 mRNA expression and the membrane translocation of p47phox” (J Nat Prod, 2013).

Test [1] deals with THP-1. Nature of the test: Inhibition of TPA-induced MEK/ERK phosphorylation in human THP1 cells at 20 uM incubated for 1 hr prior to TPA challenge measured after 15 mins by Western blot analysis. Type of test: cell-based. Put shortly: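 THP-1 cells pretreated 1 h, then 100 nM TPA for 15 min. Lysed in buffer A (Tris pH 7.4 with phosphatase inhibitors, 1% Triton X-100). 20 μg protein run on 12% SDS-PAGE and PVDF, probed for phospho- and total MEK and ERK (1:1000) with biotin secondary and ABC detection.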
On the technique in general: A western blot detects proteins with antibodies after separation by electrophoresis.

The test system of test [2] is THP-1. Nature of the test: Downregulation of TPA-induced NOX2 mRNA expression in human THP1 cells at 20 uM incubated for 1 hr prior to TPA challenge measured after 24 hrs by RT-PCR analysis. Type of test: functional, cell-based. In a few lines:
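THP-1 cells in RPMI1640 with 10% FCS, 2 × 10^6 cells per 3.5 cm dish, pretreated 1 h, then 100 nM TPA for 24 h. Total RNA extracted in TRIzol, NOX2 measured by RT-PCR and normalized to 18s rRNA.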

The target in test [3] is T1, NADPH oxidase 2 (Homo sapiens) (UniProt P04839).
T1 sequence (whole entry): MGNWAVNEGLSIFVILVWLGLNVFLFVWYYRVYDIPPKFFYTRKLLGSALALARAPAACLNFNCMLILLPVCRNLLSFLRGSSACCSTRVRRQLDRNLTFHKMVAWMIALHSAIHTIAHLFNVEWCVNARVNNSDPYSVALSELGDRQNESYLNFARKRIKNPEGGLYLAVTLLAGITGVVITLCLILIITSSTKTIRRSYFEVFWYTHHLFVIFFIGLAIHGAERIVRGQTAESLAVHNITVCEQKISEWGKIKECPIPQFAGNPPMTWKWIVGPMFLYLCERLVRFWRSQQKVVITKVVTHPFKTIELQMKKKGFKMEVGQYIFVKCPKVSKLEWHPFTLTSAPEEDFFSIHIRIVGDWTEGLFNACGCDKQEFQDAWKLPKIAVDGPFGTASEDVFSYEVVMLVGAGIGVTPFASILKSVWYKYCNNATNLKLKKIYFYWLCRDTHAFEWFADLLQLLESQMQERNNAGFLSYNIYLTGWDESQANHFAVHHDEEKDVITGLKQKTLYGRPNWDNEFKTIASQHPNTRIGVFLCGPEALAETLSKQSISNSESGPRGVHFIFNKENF
Nature of the test: Inhibition of NOX2 in human THP1 cells assessed as suppression of TPA-induced intracellular ROS accumulation at 20 uM incubated for 1 hr prior to TPA challenge measured after 24 hrs by flow cytometric analysis. The conditions noted are these: THP-1. Type of test: cell-based. Put shortly:
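THP-1 cells pretreated 1 h, then 100 nM TPA for 24 h. Cells scraped, stained 20 min with 10 μM carboxy-H2DCFDA in PBS with […] in a 5% CO2 incubator, and washed three times in ice-cold PBS. DCF fluorescence read by flow cytometry.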

The target of test [4] is T1, NADPH oxidase 2 (Homo sapiens). Nature of the test: Inhibition of NOX2 in human THP1 cells assessed as downregulation of TPA-induced CD14 mRNA expression at 0.2 to 2 uM incubated for 1 hr prior to TPA challenge measured after 24 hrs by RT-PCR analysis. The note with it: THP-1. Type of test: cell-based. Put shortly: (§1)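 THP-1 cells, 2 × 10^6 per 3.5 cm dish, pretreated 1 h with 0.2, 2 or 20 μM, then 100 nM TPA for 24 h. Cells scraped and washed in cold PBS, TRIzol RNA extracted. CD11b, CD14 and CD36 transcripts measured by RT-PCR and normalized to 18s rRNA.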

Test [5] shares this target. Nature of the test: Inhibition of NOX2 in human THP1 cells assessed as downregulation of TPA-induced CD36 mRNA expression at 20 uM incubated for 1 hr prior to TPA challenge measured after 24 hrs by RT-PCR analysis. Type of test: cell-based. The conditions noted are these: THP-1. In a few lines:
(§2)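 THP-1 cells grown in RPMI1640 with 10% heat-inactivated FCS and penicillin/streptomycin at 37 °C, 5% CO2. Seeded at 2 × 10^6 cells per 3.5 cm dish. Compound added 1 h before 100 nM TPA for 24 h. Cells scraped, washed in cold PBS, lysed in TRIzol for total RNA. Transcripts measured by RT-PCR and normalized to 18s rRNA.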

The target is the same in test [6]. Nature of the test: Inhibition of NOX2 in human THP1 cells assessed as downregulation of TPA-induced CD11b mRNA expression at 0.2 to 2 uM incubated for 1 hr prior to TPA challenge measured after 24 hrs by RT-PCR analysis. Type of test: cell-based. The conditions noted are these: THP-1. Put shortly: as §1
Test [7] shares this target. Nature of the test: Inhibition of NOX2 in human THP1 cells assessed as downregulation of TPA-induced CD11b mRNA expression at 20 uM incubated for 1 hr prior to TPA challenge measured after 24 hrs by RT-PCR analysis. Type of test: cell-based. The note with it: THP-1. Put shortly: as §2
For test [8] the target is unchanged. Nature of the test: Inhibition of NOX2 in human THP1 cells assessed as suppression of TPA-induced cell adhesion at 20 uM incubated for 1 hr prior to TPA challenge measured after 24 hrs by microscopic analysis. Type of test: cell-based. The conditions noted are these: THP-1. Put shortly: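 THP-1 cells at 2 × 10^6 per 3.5 cm dish in RPMI1640 with 10% FCS. Exposed to compound for 1 h, then to 100 nM TPA for 24 h. Dishes washed three times with PBS and the remaining adherent cells inspected by microscope.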

The target is the same in test [9]. Nature of the test: Inhibition of NOX2 in human THP1 cells assessed as downregulation of TPA-induced CD36 mRNA expression at 0.2 to 2 uM incubated for 1 hr prior to TPA challenge measured after 24 hrs by RT-PCR analysis. The note with it: THP-1. Type of test: cell-based. Put shortly:
as §1

Test [10] has the same target. Nature of the test: Inhibition of NOX2 in human THP1 cells assessed as suppression of TPA-induced membrane translocation of p47phox at 20 uM incubated for 1 hr prior to TPA challenge measured after 12 hrs by Western blot analysis. The note with it: THP-1. Type of test: cell-based. Put shortly: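 Cells pretreated 1 h, then 100 nM TPA for 12 h. Lysed in digitonin buffer B (pH 7.5); after 12000g for 15 min the pellet was solubilized in buffer B with 1% Triton X-100 to give the membrane fraction. 20 μg protein run on 12% SDS-PAGE, blotted for p47phox.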

Test [11] has the same target. Nature of the test: Inhibition of NOX2 in human THP1 cells assessed as downregulation of TPA-induced CD14 mRNA expression at 20 uM incubated for 1 hr prior to TPA challenge measured after 24 hrs by RT-PCR analysis. The conditions noted are these: THP-1. Type of test: cell-based. Put shortly:
as §2

Each structure is given as a SMILES string. The source made the active and inactive calls. The calls are words filed in the database; no cut-off is given here.

Take `O=c1cc(-c2ccc(O)c(O)c2)oc2cc(O)cc(O)c12`: the inhibition entry (with THP-1 [1]; in test [4]; in [6]; in test [9]) was “inactive” in each case. The outcome in the test with THP-1 [2] was Active. In addition, the inhibition entry in [3], in test [5], in test [7], in [8], in test [10] and in test [11] was “Active” throughout.

Regarding `O=c1cc(-c2ccccc2)oc2cc(O)cc(O)c12`, the inhibition entry in test [5], in test [7], in [8] and in test [11] was “Active” each time.

`O=c1cc(-c2cc(O)c(O)c(O)c2)oc2cc(O)cc(O)c12`: the outcome with THP-1 [2] was inactive. Moreover, the inhibition result in test [5], in test [7], in test [8], in test [10] and in [11] was “inactive” in each case.

Regarding `O=c1cc(-c2ccc(O)cc2)oc2cc(O)cc(O)c12`, the inhibition result in [5], in test [7], in test [8] and in [11] was “Active” in each case.
